Positions of bridges follow the written chain, without caps; N, C: chain ends. Non-standard residues stand in square brackets, D forms with d. Residues, ends and D or L forms follow the SMILES beside them. Orn = NCCC[C@H](N)C(=O)O; Dap = NC[C@H](N)C(=O)O

For 8 compounds, Kd results are on record in ChEMBL document CHEMBL1125303, “Truncated, branched, and/or cyclic analogues of neuropeptide Y: importance of the pancreatic peptide fold in the design of specific Y2 receptor ligands” (J Med Chem, 1992).

Assay [1] concerns the target T1, Neuropeptide Y receptor type 2 (Homo sapiens, UniProt P49146).
T1 sequence (P49146 whole entry): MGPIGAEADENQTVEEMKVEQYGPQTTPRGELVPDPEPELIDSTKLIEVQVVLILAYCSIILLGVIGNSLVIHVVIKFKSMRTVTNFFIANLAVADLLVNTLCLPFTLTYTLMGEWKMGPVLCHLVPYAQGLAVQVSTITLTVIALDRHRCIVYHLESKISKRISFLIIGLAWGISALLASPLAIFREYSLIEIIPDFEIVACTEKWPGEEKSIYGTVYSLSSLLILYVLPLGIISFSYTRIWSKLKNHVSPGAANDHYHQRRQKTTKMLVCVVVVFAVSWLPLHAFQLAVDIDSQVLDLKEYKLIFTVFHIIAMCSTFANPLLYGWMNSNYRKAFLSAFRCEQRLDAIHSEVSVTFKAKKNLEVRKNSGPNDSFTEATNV
The assay can be described thus: Displacement of l25I-PYY from Neuropeptide Y receptor type 2 of human neuroblastoma SK-N-BE cells. The assay is classed as cell-based. Summed up:
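Intact SK-N-BE(2) cells (Y2) were grown in DME:F12 with 10% FCS, then plated at 10⁶ cells/well on poly(Lys-Ala)-coated wells and used after 1 day. Cells were washed cold, lysed and gamma-counted. Triplicates; Kd fitted with LIGAND.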

Assay [2] addresses T2, Neuropeptide Y receptor type 1 (Homo sapiens, UniProt P25929).
T2 sequence (P25929 whole entry): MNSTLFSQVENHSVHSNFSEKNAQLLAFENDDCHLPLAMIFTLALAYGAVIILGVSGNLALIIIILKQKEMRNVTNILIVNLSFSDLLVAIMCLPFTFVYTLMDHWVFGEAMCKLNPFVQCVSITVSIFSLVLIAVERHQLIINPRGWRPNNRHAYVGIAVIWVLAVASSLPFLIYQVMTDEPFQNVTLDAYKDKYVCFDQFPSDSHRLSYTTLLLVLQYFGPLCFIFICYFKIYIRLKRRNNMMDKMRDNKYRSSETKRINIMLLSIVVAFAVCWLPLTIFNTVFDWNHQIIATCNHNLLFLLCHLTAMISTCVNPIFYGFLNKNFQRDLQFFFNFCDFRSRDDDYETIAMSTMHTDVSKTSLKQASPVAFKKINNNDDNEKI
Nature of the assay: Displacement of l25I-PYY from Neuropeptide Y receptor type 1 of human neuroblastoma SK-N-MC cells. The assay is classed as cell-based. An outline of the steps:
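Intact SK-N-MC cells (Y1) were grown in MEM with 10% FCS, then plated at 10⁶ cells/well on poly(Lys-Ala)-coated wells and used after 2 days. Cells were washed cold, lysed and gamma-counted. Triplicates; Kd fitted with LIGAND.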

Broadly, the Kd is the concentration at which binding is half-saturated. Read a high Kd as a looser complex. `CC[C@H](C)[C@H](NC(=O)[C@H](CC(C)C)NC(=O)[C@H](CC(N)=O)NC(=O)[C@@H](NC(=O)[C@H]1CNC(=O)CC[C@H](NC(=O)[C@@H](N)Cc2ccc(O)cc2)C(=O)N[C@@H](CO)C(=O)N[C@@H](CCCCN)C(=O)N2CCC[C@H]2C(=O)N[C@H](C)C(=O)N[C@@H](CC(C)C)C(=O)N[C@@H](CCCNC(=N)N)C(=O)N[C@@H](Cc2cnc[nH]2)C(=O)N1)[C@@H](C)CC)C(=O)N[C@H](C(=O)N[C@@H](CCCNC(=N)N)C(=O)N[C@@H](CCC(N)=O)C(=O)N[C@@H](CCCNC(=N)N)C(=O)N[C@@H](Cc1ccc(O)cc1)C(N)=O)[C@@H](C)O`: the Kd in assay [1] (sk-n-be) is 0.0036 µM; in assay [2] (sk-n-mc), more than 1 µM.

As for `CC[C@H](C)[C@H](NC(=O)[C@H](Cc1ccc(O)cc1)NC(=O)[C@@H](C)NC(=O)[C@@H]1CCCN1C(=O)[C@@H](N)Cc1ccc(O)cc1)C(=O)N[C@@H](CC(N)=O)C(=O)N[C@@H](CC(C)C)C(=O)N[C@H](C(=O)N[C@H](C(=O)N[C@@H](CCCN=C(N)N)C(=O)N[C@@H](CCC(N)=O)C(=O)N[C@@H](CCCN=C(N)N)C(=O)N[C@@H](Cc1ccc(O)cc1)C(N)=O)[C@@H](C)O)[C@@H](C)CC`, binding in assay [1] (sk-n-be) was put at a Kd of 0.12 µM.

Turning to `CC[C@H](C)[C@@H]1NC(=O)[C@H](Cc2ccc(O)cc2)NC(=O)[C@@H](C)NC(=O)[C@@H]2CCCN2C(=O)[C@@H](N)CCC(=O)NC[C@H](C(=O)N[C@H](C(=O)N[C@H](C(=O)N[C@@H](CCCNC(=N)N)C(=O)N[C@@H](CCC(N)=O)C(=O)N[C@@H](CCCNC(=N)N)C(=O)N[C@@H](Cc2ccc(O)cc2)C(N)=O)[C@@H](C)O)[C@@H](C)CC)NC(=O)[C@H](CC(N)=O)NC1=O`, the Kd in assay [1] and in assay [2] was more than 1 µM throughout.

Turning to `CC[C@H](C)[C@@H]1NC(=O)[C@H](Cc2ccc(O)cc2)NC(=O)[C@H](Cc2c[nH]cn2)NC(=O)[C@H](CCCNC(=N)N)NC(=O)[C@H](CC(C)C)NC(=O)[C@@H](C)NC(=O)[C@@H]2CCCN2C(=O)[C@H](CCCCN)NC(=O)[C@H](CO)NC(=O)[C@@H](NC(=O)[C@@H](N)Cc2ccc(O)cc2)CCC(=O)NC[C@H](C(=O)N[C@H](C(=O)N[C@H](C(=O)N[C@@H](CCCNC(=N)N)C(=O)N[C@@H](CCC(N)=O)C(=O)N[C@@H](CCCNC(=N)N)C(=O)N[C@@H](Cc2ccc(O)cc2)C(N)=O)[C@@H](C)O)[C@@H](C)CC)NC(=O)[C@H](CC(N)=O)NC1=O`, in assay [2] (sk-n-mc), the dissociation constant (Kd) was more than 1 µM.

For the compound `CC[C@H](C)[C@H](NC(=O)[C@H](Cc1ccc(O)cc1)NC(=O)[C@H](Cc1c[nH]cn1)NC(=O)[C@H](CCCN=C(N)N)NC(=O)[C@H](CC(C)C)NC(=O)[C@H](C)NC(=O)[C@H](CO)NC(=O)[C@H](Cc1ccc(O)cc1)NC(=O)[C@H](Cc1ccc(O)cc1)NC(=O)[C@H](CCCN=C(N)N)NC(=O)[C@H](C)N)C(=O)N[C@@H](CC(N)=O)C(=O)N[C@H]1CCCCNC(=O)CC[C@@H](C(=O)N[C@@H](CCCN=C(N)N)C(=O)N[C@@H](Cc2ccc(O)cc2)C(N)=O)NC(=O)[C@H](CCCN=C(N)N)NC(=O)[C@H]([C@@H](C)O)NC(=O)[C@H]([C@@H](C)CC)NC1=O` (H-ARYYSALRHYINKITRERY-NH2; lactam 13-17), the Kd is 0.36 µM in assay [1] (sk-n-be) and more than 1 µM in assay [2] (sk-n-mc).

In assay [2], `CC[C@H](C)[C@H](NC(=O)[C@H](Cc1ccc(O)cc1)NC(=O)[C@H](Cc1c[nH]cn1)NC(=O)[C@H](CCCNC(=N)N)NC(=O)[C@H](CC(C)C)NC(=O)[C@H](C)NC(=O)[C@H](CO)NC(=O)[C@H](Cc1ccc(O)cc1)NC(=O)[C@H](Cc1ccc(O)cc1)NC(=O)[C@H](CCCNC(=N)N)NC(=O)[C@H](C)N)C(=O)N[C@@H](CC(N)=O)C(=O)N[C@@H](CC(C)C)C(=O)N[C@H](C(=O)N[C@H](C(=O)N[C@H]1CCCCNC(=O)CC[C@@H](C(N)=O)NC(=O)[C@H](CCCNC(=N)N)NC(=O)[C@H](CCC(N)=O)NC1=O)[C@@H](C)O)[C@@H](C)CC` (H-ARYYSALRHYINLITKQRE-NH2; lactam 16-19) had a Kd of more than 1 µM.

Consider `CC[C@H](C)[C@H](NC(=O)[C@H](Cc1ccc(O)cc1)NC(=O)[C@H](Cc1cnc[nH]1)NC(=O)[C@H](CCCNC(=N)N)NC(=O)[C@H](CC(C)C)NC(=O)[C@H](C)NC(=O)[C@H](CO)NC(=O)[C@H](Cc1ccc(O)cc1)NC(=O)[C@H](Cc1ccc(O)cc1)NC(=O)[C@H](CCCNC(=N)N)NC(=O)[C@H](C)N)C(=O)N[C@@H](CC(N)=O)C(=O)N[C@H]1CNC(=O)CC[C@@H](C(=O)N[C@@H](CCCNC(=N)N)C(=O)N[C@@H](Cc2ccc(O)cc2)C(N)=O)NC(=O)[C@H](CCCNC(=N)N)NC(=O)[C@H]([C@@H](C)O)NC(=O)[C@H]([C@@H](C)CC)NC1=O` (H-ARYYSALRHYIN[Dap]ITRERY-NH2; lactam 13-17), for which the results for the equilibrium dissociation constant (Kd) in assay [1] (sk-n-be) and in assay [2] (sk-n-mc) were 0.59 µM and more than 1 µM, respectively.

For the compound `CC[C@H](C)[C@H](NC(=O)[C@H](Cc1ccc(O)cc1)NC(=O)[C@H](Cc1cnc[nH]1)NC(=O)[C@H](CCCNC(=N)N)NC(=O)[C@H](CC(C)C)NC(=O)[C@H](C)NC(=O)[C@H](CO)NC(=O)[C@H](Cc1ccc(O)cc1)NC(=O)[C@H](Cc1ccc(O)cc1)NC(=O)[C@H](CCCNC(=N)N)NC(=O)[C@H](C)N)C(=O)N[C@@H](CC(N)=O)C(=O)N[C@H]1CCCNC(=O)CC[C@@H](C(=O)N[C@@H](CCCNC(=N)N)C(=O)N[C@@H](Cc2ccc(O)cc2)C(N)=O)NC(=O)[C@H](CCCNC(=N)N)NC(=O)[C@H]([C@@H](C)O)NC(=O)[C@H]([C@@H](C)CC)NC1=O` (H-ARYYSALRHYIN[Orn]ITRERY-NH2; lactam 13-17), the Kd was 0.95 µM in assay [1] (sk-n-be) and more than 1 µM in assay [2] (sk-n-mc).
